Experiments:
Assay type in all cases: functional
CCRF-CEM = assay: Growth inhibition of human CCRF-CEM cells incubated for 48 hrs by sulforhodamine B assay
In short: (§1)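 NCI-60 five-dose screen at 0.01, 0.1, 1, 10 and 100 µM, 48 h incubation, sulforhodamine B end point. GI50 (50% decrease in net growth), TGI (total growth inhibition) and LC50 (net 50% loss of initial cells) taken from log concentration versus % growth inhibition curves.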

HL-60(TB) = assay: Growth inhibition of human HL-60(TB) cells incubated for 48 hrs by sulforhodamine B assay; details: HL-60, 48 h
In short: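 NCI-60 five-dose screen at 0.01, 0.1, 1, 10 and 100 µM for 48 h, sulforhodamine B read-out. GI50 taken from log concentration versus % growth inhibition curves as the concentration giving 50% decrease in net cell growth.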

K562 = assay: Growth inhibition of human K562 cells incubated for 48 hrs by sulforhodamine B assay; details: K562, 48 h; in short: as §1
MOLT-4 = assay: Growth inhibition of human MOLT4 cells incubated for 48 hrs by sulforhodamine B assay; details: MOLT-4, 48 h; in short: as §1
SR = assay: Growth inhibition of human SR cells incubated for 48 hrs by sulforhodamine B assay
In short: (§2)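 NCI 60 human tumour cell line panel, five-dose study at 0.01, 0.1, 1, 10 and 100 µM, 48 h incubation. Sulforhodamine B protein-binding dye end point. GI50 (50% decrease in net cell growth), TGI (total growth inhibition) and LC50 (net 50% loss of initial cells) read from log concentration versus % growth inhibition curves.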

A549 = assay: Growth inhibition of human A549/ATCC cells incubated for 48 hrs by sulforhodamine B assay; details: A549, 48 h; in short: as §1
HOP-62 = assay: Growth inhibition of human HOP62 cells incubated for 48 hrs by sulforhodamine B assay; details: HOP-62, 48 h; in short: as §1
NCI-H226 = assay: Growth inhibition of human NCI-H226 cells incubated for 48 hrs by sulforhodamine B assay; details: NCI-H226, 48 h; in short: as §1
NCI-H460 = assay: Growth inhibition of human NCI-H460 cells incubated for 48 hrs by sulforhodamine B assay; details: NCI-H460, 48 h; in short: as §1
NCI-H522 = assay: Growth inhibition of human NCI-H522 cells incubated for 48 hrs by sulforhodamine B assay; details: NCI-H522, 48 h; in short: as §1
HCC 2998 = assay: Growth inhibition of human HCC2998 cells incubated for 48 hrs by sulforhodamine B assay; details: HCC 2998, 48 h; in short: as §1
HCT-116 = assay: Growth inhibition of human HCT116 cells incubated for 48 hrs by sulforhodamine B assay; details: HCT-116, 48 h; in short: as §1
SW-620 = assay: Growth inhibition of human SW620 cells incubated for 48 hrs by sulforhodamine B assay; details: SW-620, 48 h; in short: as §2
SF-295 = assay: Growth inhibition of human SF295 cells incubated for 48 hrs by sulforhodamine B assay; details: SF-295, 48 h; in short: as §2
SF-539 = assay: Growth inhibition of human SF539 cells incubated for 48 hrs by sulforhodamine B assay; details: SF-539, 48 h; in short: as §2
U-251 = assay: Growth inhibition of human U251 cells incubated for 48 hrs by sulforhodamine B assay; details: U-251, 48 h; in short: as §2
LOX IMVI = assay: Growth inhibition of human LOXIMVI cells incubated for 48 hrs by sulforhodamine B assay; in short: as §1
MDA-MB-435 = assay: Growth inhibition of human MDA-MB-435 cells incubated for 48 hrs by sulforhodamine B assay; details: MDA-MB-435, 48 h; in short: as §1
SK-MEL-2 = assay: Growth inhibition of human SK-MEL-2 cells incubated for 48 hrs by sulforhodamine B assay; details: SK-MEL-2, 48 h; in short: as §2
SK-MEL-28 = assay: Growth inhibition of human SK-MEL-28 cells incubated for 48 hrs by sulforhodamine B assay; details: SK-MEL-28, 48 h; in short: as §2
UACC-257 = assay: Growth inhibition of human UACC257 cells incubated for 48 hrs by sulforhodamine B assay; details: UACC-257, 48 h; in short: as §2
OVCAR-3 = assay: Growth inhibition of human OVCAR3 cells incubated for 48 hrs by sulforhodamine B assay; details: OVCAR-3, 48 h; in short: as §1
NCI/ADR-RES = assay: Growth inhibition of human NCI/ADR-RES cells incubated for 48 hrs by sulforhodamine B assay; in short: as §1
SK-OV-3 = assay: Growth inhibition of human SKOV3 cells incubated for 48 hrs by sulforhodamine B assay; details: SK-OV-3, 48 h; in short: as §2
CAKI-1 = assay: Growth inhibition of human Caki1 cells incubated for 48 hrs by sulforhodamine B assay; details: CAKI-1, 48 h; in short: as §1
DU-145 = assay: Growth inhibition of human DU145 cells incubated for 48 hrs by sulforhodamine B assay; details: DU-145, 48 h; in short: as §1
MCF7 = assay: Growth inhibition of human MCF7 cells incubated for 48 hrs by sulforhodamine B assay; details: MCF7, 48 h; in short: as §1
T47D = assay: Growth inhibition of human T47D cells incubated for 48 hrs by sulforhodamine B assay; in short: as §2
[1] = read-out: LC50 (the source's name)

C=C1CC[C@@H]2[C@](C)(COC(C)=O)[C@H](OC(C)=O)CC[C@@]2(C)[C@H]1CC(Nc1ccc(S(=O)(=O)Nc2nccs2)cc1)C1=CCOC1=O (some centres undefined)
GI50 (CCRF-CEM): 2.28 µM
TGI (CCRF-CEM): 6.76 µM
CC50 (CCRF-CEM; [1]): > 100 µM
GI50 (HL-60(TB)): 3.01 µM
TGI (HL-60(TB)): 13.3 µM
CC50 (HL-60(TB); [1]): > 100 µM
GI50 (K562): 3.6 µM
TGI (K562): 29 µM
CC50 (K562; [1]): > 100 µM
GI50 (MOLT-4): 3.68 µM
TGI (MOLT-4): 73.2 µM
CC50 (MOLT-4; [1]): > 100 µM
GI50 (SR): 1.33 µM
TGI (SR): > 100 µM
CC50 (SR; [1]): > 100 µM
GI50 (A549): 3.67 µM
TGI (A549): 11.2 µM
CC50 (A549; [1]): 40.4 µM
GI50 (HOP-62): 13.8 µM
TGI (HOP-62): 27.5 µM
CC50 (HOP-62; [1]): 54.7 µM
GI50 (NCI-H226): 2.36 µM
TGI (NCI-H226): 5.37 µM
CC50 (NCI-H226; [1]): > 100 µM
GI50 (NCI-H460): 10.7 µM
TGI (NCI-H460): 25.3 µM
CC50 (NCI-H460; [1]): 59.9 µM
GI50 (NCI-H522): 1.72 µM
TGI (NCI-H522): 4.32 µM
CC50 (NCI-H522; [1]): 21.2 µM
GI50 (HCC 2998): 7.78 µM
TGI (HCC 2998): 21.3 µM
CC50 (HCC 2998; [1]): 50.3 µM
GI50 (HCT-116): 1.75 µM
TGI (HCT-116): 3.75 µM
CC50 (HCT-116; [1]): 8 µM
GI50 (SW-620): 1.85 µM
TGI (SW-620): 3.98 µM
CC50 (SW-620; [1]): 8.55 µM
GI50 (SF-295): 13.8 µM
TGI (SF-295): 27.2 µM
CC50 (SF-295; [1]): 53.8 µM
GI50 (SF-539): 2.35 µM
TGI (SF-539): 6.31 µM
CC50 (SF-539; [1]): 23.5 µM
GI50 (U-251): 1.86 µM
TGI (U-251): 3.5 µM
CC50 (U-251; [1]): 6.57 µM
GI50 (LOX IMVI): 1.59 µM
TGI (LOX IMVI): 3.31 µM
CC50 (LOX IMVI; [1]): 6.92 µM
GI50 (MDA-MB-435): 3.29 µM
TGI (MDA-MB-435): 12.7 µM
CC50 (MDA-MB-435; [1]): 38 µM
GI50 (SK-MEL-2): 10.6 µM
TGI (SK-MEL-2): 24.3 µM
CC50 (SK-MEL-2; [1]): 56.1 µM
GI50 (SK-MEL-28): 3.95 µM
LC50 (50% net cell kill) (SK-MEL-28): 41.8 µM
TGI (SK-MEL-28): 15.1 µM
GI50 (UACC-257): 2.55 µM
TGI (UACC-257): 5.61 µM
CC50 (UACC-257; [1]): 17.2 µM
GI50 (OVCAR-3): 1.88 µM
TGI (OVCAR-3): 3.64 µM
CC50 (OVCAR-3; [1]): 7.06 µM
GI50 (NCI/ADR-RES): 2.97 µM
LC50 (concentration giving net 50% loss of initial cells) (NCI/ADR-RES): > 100 µM
TGI (NCI/ADR-RES): 12.7 µM
GI50 (SK-OV-3): 14.4 µM
TGI (SK-OV-3): 27.8 µM
CC50 (SK-OV-3; [1]): 53.5 µM
GI50 (CAKI-1): 3.8 µM
TGI (CAKI-1): 14.2 µM
CC50 (CAKI-1; [1]): 37.7 µM
GI50 (DU-145): 4.47 µM
TGI (DU-145): 15.8 µM
CC50 (DU-145; [1]): 39.8 µM
GI50 (MCF7): 2.59 µM
TGI (MCF7): 13.6 µM
CC50 (MCF7; [1]): > 100 µM
GI50 (T47D): 3.39 µM
TGI (T47D): 20.8 µM
CC50 (T47D; [1]): > 100 µM

— ChEMBL document CHEMBL4033712, “Synthesis and biological evaluation of new C-12(α/β)-(N-) sulfamoyl-phenylamino-14-deoxy-andrographolide derivatives as potent anti-cancer agents” (Bioorg Med Chem Lett, 2017)
